Data set [1] concerns the target T1, Adenosine receptor A1 (Homo sapiens, UniProt P30542).
T1 sequence (P30542 whole entry): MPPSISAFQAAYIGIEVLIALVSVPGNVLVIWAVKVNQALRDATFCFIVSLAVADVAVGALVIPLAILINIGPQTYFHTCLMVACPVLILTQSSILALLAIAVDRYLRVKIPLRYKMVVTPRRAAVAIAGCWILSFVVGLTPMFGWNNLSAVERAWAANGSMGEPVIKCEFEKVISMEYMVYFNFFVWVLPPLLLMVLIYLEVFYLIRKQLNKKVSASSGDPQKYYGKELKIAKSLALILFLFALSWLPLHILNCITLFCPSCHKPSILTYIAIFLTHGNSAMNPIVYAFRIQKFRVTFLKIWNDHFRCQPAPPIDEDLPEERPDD
The data set is described as follows: Displacement of [3H]DPCPX from human adenosine A1 receptor expressed in HEK293 cell membranes after 90 mins.

Data set [2] concerns the target T1, Adenosine receptor A1. The data set is described as follows: Antagonist activity at human adenosine A1 receptor expressed in HEK293 cells assessed as reduction in CPA-mediated inhibition of forskolin-stimulated cAMP level preincubated for 15 mins followed by CPA treatment for 15 mins and subsequent addition of forskolin measured after 30 mins by HTRF assay. It counts as functional, cell-based. (Cyclic AMP is a second messenger, typically raised through Gs and lowered through Gi signalling.)

For another data set, the target named is Adenosine receptor A2a (Homo sapiens, UniProt P29274). The data set is described as follows: Displacement of [3H]ZM241385 from human adenosine A2A receptor expressed in HEK293 cell membranes after 90 mins. In outline:
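Membranes from HEK-293 cells stably transfected with human receptor, pre-treated with adenosine deaminase. Radioligands: 1 nM [3H]DPCPX (A1), 1 nM [3H]ZM241385 (A2A), 1.6 nM [3H]MRS-1754 (A2B), 2 nM [3H]HEMADO (A3). Buffers: Tris pH 7.4 (A1, A2A, A3) or pH 6.5 (A2B), with ADA. Incubated 90 min at room temperature, then filtered. Nonspecific binding defined with 100 µM NECA. Ki from 8 concentrations run in triplicate.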
On the technique in general: Loss of bound radioactivity is the signal in a displacement assay; it reports binding, not function.

A further data set deals with T2, Adenosine receptor A2b (Homo sapiens, UniProt P29275).
T2 sequence (P29275 whole entry): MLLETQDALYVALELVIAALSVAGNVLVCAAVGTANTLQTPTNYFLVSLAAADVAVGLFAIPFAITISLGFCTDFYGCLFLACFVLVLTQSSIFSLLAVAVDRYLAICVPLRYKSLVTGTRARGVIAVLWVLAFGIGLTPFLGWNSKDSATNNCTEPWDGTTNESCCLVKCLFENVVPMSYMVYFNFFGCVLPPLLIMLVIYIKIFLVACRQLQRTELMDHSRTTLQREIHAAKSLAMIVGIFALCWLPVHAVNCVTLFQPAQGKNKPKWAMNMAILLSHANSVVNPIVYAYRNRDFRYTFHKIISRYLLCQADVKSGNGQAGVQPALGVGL
The data set is described as follows: Antagonist activity at human adenosine A2B receptor expressed in HEK293 cells assessed as reduction in NECA-induced increase in cAMP level preincubated for 15 mins followed by NECA addition measured after 15 mins by HTRF assay. It is filed as functional, cell-based. A digest of the protocol:
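Overnight HEK-A1 or HEK-A2B cultures were treated with 1 U/mL ADA for 90 min at 37°C. Compound was added for 15 min, then agonist for 15 min (1 nM CPA for A1; 70 nM NECA for A2B) at room temperature in incomplete DMEM with ADA. Rolipram (20 µM) was included for A1 only. cAMP was read by HTRF.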

In a further data set the test system is Liver. The data set is described as follows: Metabolic stability in rat liver microsomes assessed as metabolic rate measured after 30 mins in presence of NADPH. It counts as ADME, microsome. As to conditions: 0.5 h. Background: Liver microsomes are vesicles of endoplasmic reticulum, rich in cytochrome P450 enzymes.
Data set [3] in a line: Metabolic stability in rat liver microsomes assessed as parent compound remaining measured after 30 mins in presence of NADPH. The following applies: read-out: Stability. It counts as ADME, microsome.
Data set [4] can be described thus: Metabolic stability in human liver microsomes assessed as parent compound remaining measured after 30 mins in presence of NADPH. The following applies: read-out: Stability. It counts as ADME, microsome.
The next data set addresses T3, CYP1A2 (Homo sapiens, UniProt P05177).
T3 sequence (P05177 whole entry): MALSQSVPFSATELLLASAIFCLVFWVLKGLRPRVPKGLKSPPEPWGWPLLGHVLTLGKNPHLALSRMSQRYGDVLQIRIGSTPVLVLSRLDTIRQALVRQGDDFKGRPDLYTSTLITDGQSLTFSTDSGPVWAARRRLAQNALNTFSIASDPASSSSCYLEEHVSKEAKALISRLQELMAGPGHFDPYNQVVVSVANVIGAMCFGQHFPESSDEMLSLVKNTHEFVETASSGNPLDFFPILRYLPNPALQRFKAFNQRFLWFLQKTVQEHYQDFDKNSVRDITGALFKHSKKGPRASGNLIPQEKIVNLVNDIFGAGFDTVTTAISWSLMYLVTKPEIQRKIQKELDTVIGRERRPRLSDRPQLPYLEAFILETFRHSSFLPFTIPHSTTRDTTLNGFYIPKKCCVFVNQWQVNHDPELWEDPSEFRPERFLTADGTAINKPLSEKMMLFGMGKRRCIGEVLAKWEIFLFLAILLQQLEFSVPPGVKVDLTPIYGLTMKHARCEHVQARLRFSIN
The data set is described as follows: Inhibition of CYP1A2 (unknown origin) at 5 uM relative to control. It is filed as ADME.

For another data set, the target named is CYP2D6 (Homo sapiens, UniProt P10635). The data set is described as follows: Inhibition of CYP2D6 (unknown origin) at 5 uM relative to control. It is filed as ADME.
A further data set has as its target CYP3A4 (Homo sapiens, UniProt P08684). The data set is described as follows: Inhibition of CYP3A4 (unknown origin) at 5 uM relative to control. It counts as ADME.
Data set [5] in a line: Protein binding in rat plasma at 5 uM. It counts as ADME, cell-free. As to conditions: read-out: PPB (converted).
Data set [6] is described as follows: Thermodynamic solubility of the compound in pH 2 solution. It is filed as physicochemical. The following applies: read-out: Therm_solubility.
Data set [7] can be described thus: Thermodynamic solubility of the compound in pH 4 solution. It is filed as physicochemical. As to conditions: read-out: Therm_solubility.
Data set [8] in a line: Thermodynamic solubility of the compound in pH 7.4 solution. It is filed as physicochemical. As to conditions: read-out: Therm_solubility.
Data set [9] in a line: AUC (0 to t) in Wistar rat at 3 mg/kg, iv by LC-Ms/MS analysis. The following applies: in vivo. It counts as ADME, organism-based. In outline: (§1)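 Male Wistar rats (230 ± 15 g), fasted overnight with water available. IV dose of 3 mg/kg given by tail vein as a solution (0.6 mg/mL, 5 mL/kg). PO dose of 5 mg/kg given by gavage as a suspension. Blood was collected into K2EDTA at 0.008 (IV only) to 24 h and plasma was spun off. Samples were precipitated with acetonitrile and run on LC/MS/MS. Parameters came from non-compartmental analysis of individual animals, mean of n = 4.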

A short description of data set [10]: Volume of distribution at steady state in Wistar rat at 3 mg/kg, iv by LC-Ms/MS analysis. It counts as ADME, organism-based. The following applies: in vivo, read-out: Vdss. A digest of the protocol: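 Male Wistar rats (230 ± 15 g), fasted overnight with water available. IV dosing at 3 mg/kg by tail vein as solution (0.6 mg/mL, 5 mL/kg). PO dosing at 5 mg/kg by oral gavage. Serial blood sampling into K2EDTA from 0.008 (IV only) to 24 h. Plasma precipitated with acetonitrile containing internal standard and analysed by LC/MS/MS. Non-compartmental parameters calculated per animal; values are means of n = 4.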

The nature of data set [11]: Clearance in Wistar rat at 3 mg/kg, iv by LC-Ms/MS analysis. It is filed as ADME, organism-based. The following applies: in vivo. A digest of the protocol: as §1
Data set [12] is described as follows: Elimination half life in Wistar rat at 3 mg/kg, iv by LC-Ms/MS analysis. The following applies: in vivo, read-out: beta t1/2 (converted). It counts as ADME, organism-based. A digest of the protocol:
as §1

As usually defined, the Ki is a measure of affinity in units of concentration, obtained from inhibition or displacement. The inhibition is the share of the control response that was lost under treatment. A high value points to strong suppression. One may read the AUC(0-t) as the area under the concentration-time curve up to a stated or last time point. A higher AUC(0-t) goes with more exposure. In general, clearance refers to the rate of elimination divided by the concentration. Low values mean inefficient removal, high ones efficient removal.

Converted amounts (≈) assume the structure as drawn. Where only a bound is given, the exact number is not on record here.

CYP3A4, sequence (P08684 whole entry): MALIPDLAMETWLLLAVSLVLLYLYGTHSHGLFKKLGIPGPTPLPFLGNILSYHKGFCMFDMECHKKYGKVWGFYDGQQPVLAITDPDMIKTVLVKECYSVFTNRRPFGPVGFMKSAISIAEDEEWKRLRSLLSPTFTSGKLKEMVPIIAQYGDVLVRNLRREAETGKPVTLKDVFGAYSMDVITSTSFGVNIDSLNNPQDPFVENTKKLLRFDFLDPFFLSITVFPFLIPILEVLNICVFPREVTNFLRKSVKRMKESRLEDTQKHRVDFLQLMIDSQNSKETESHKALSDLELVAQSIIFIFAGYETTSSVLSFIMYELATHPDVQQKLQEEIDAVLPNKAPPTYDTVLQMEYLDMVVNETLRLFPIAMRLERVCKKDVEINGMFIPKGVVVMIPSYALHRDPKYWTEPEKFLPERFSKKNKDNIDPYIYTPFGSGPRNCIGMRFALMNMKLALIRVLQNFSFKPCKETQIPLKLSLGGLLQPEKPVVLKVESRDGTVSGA
Adenosine receptor A2a, sequence (P29274 whole entry): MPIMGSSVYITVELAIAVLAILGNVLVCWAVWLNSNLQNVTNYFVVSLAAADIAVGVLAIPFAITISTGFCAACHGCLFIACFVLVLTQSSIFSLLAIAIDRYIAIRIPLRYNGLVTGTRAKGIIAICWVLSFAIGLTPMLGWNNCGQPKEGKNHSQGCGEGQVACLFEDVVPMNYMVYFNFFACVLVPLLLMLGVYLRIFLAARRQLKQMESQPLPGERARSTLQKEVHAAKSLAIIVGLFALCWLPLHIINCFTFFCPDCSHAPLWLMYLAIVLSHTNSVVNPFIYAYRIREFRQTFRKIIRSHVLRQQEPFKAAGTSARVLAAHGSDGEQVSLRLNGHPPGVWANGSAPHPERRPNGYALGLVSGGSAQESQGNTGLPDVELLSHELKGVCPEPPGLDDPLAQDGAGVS
CYP2D6, sequence (P10635 whole entry): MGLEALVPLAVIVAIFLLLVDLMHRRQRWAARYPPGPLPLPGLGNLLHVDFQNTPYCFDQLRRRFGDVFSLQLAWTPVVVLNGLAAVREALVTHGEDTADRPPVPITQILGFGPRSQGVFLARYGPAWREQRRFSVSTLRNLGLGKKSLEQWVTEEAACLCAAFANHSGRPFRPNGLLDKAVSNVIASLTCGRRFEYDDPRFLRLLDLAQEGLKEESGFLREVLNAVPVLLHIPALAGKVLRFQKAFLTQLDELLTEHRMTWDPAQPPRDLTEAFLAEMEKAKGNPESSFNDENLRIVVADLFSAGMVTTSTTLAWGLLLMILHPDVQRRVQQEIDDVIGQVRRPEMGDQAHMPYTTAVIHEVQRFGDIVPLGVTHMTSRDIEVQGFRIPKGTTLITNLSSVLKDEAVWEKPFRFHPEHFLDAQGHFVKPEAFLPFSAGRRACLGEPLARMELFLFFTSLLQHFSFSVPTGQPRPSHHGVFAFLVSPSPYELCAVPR

On to `CCCn1c(-c2cccc(OC)c2)nc2nc(C3CCCC3)[nH]c2c1=O`, for which the Ki is 16 nM at Adenosine receptor A1 [1], 15 nM at Adenosine receptor A1 [2], not below 10000 nM at Adenosine receptor A2a and 650 to 690 nM on Adenosine receptor A2b. Further, the Drug metabolism in the data set with Liver was 0.05 nmol/min/mg. For the same molecule, the values for the remaining at 0.5 h in data set [3] and in [4] were 82% and 97%, respectively. Also, the inhibition at 5 µM against CYP1A2 came out at 0%; against CYP2D6 it was 1%; against CYP3A4, 5%. The fraction unbound at 5 µM in [5] was 0.05. Besides, the solubility thermodynamic in data set [6] is 614 µM (≈ 216 µg/mL); in data set [7] it was 63 µM (≈ 22.2 µg/mL); in data set [8], 54 µM (≈ 19 µg/mL). Moreover, the AUC(0-t) in data set [9] came out at 3.53 µM·h. Also, the Vd in data set [10] stood at 1.2 L/kg. The clearance in data set [11] was 39.2 mL/min/kg. Besides, in data set [12], the half-life is 29.4 min.
Take `CCCn1c(Oc2cccnc2C)nc2nc(C3CCCC3)[nH]c2c1=O`: the Ki at Adenosine receptor A1 [1] was found to be 6.6 nM; at Adenosine receptor A1 [2] it was 0.28 nM; on Adenosine receptor A2a, 2000 nM; on Adenosine receptor A2b, 560 nM. In addition, the Drug metabolism in the data set with Liver was found to be 0.07 nmol/min/mg. The remaining at 0.5 h was 78% in [3] and 79% in data set [4]. The inhibition at 5 µM against CYP1A2, at CYP2D6 and against CYP3A4 was 0% throughout. The fraction unbound at 5 µM in data set [5] is 0.23. Further, the solubility thermodynamic in data set [6] turned out to be 2150 µM (≈ 761 µg/mL); in data set [7], 43 µM (≈ 15.2 µg/mL); in [8], 38 µM (≈ 13.4 µg/mL). In addition, in [9], the AUC(0-t) stood at 2.7 µM·h. The Vd in data set [10] came to 2 L/kg. Also, in data set [11], the clearance was found to be 55 mL/min/kg. Besides, the half-life in data set [12] is 30 min.
In the case of `CCCn1c(Oc2ccc(F)c(F)c2)nc2nc(C3CCCC3)[nH]c2c1=O`, the Ki on Adenosine receptor A1 [1] is 23 nM; on Adenosine receptor A1 [2] it was 13 nM; on Adenosine receptor A2a, more than 10000 nM; at Adenosine receptor A2b it was more than 10000 nM. In the data set on Liver, the Drug metabolism stood at 0.08 nmol/min/mg. The figures for the remaining at 0.5 h in data set [3] and in data set [4] were 75% and 82%, respectively. Further, the inhibition at 5 µM against CYP1A2 was found to be 7%; against CYP2D6 it was 10%; against CYP3A4, 34%. The fraction unbound at 5 µM in [5] was 0.01. Also, the solubility thermodynamic was 77 µM (≈ 28.8 µg/mL) in data set [6], 23 µM (≈ 8.61 µg/mL) in [7] and 17 µM (≈ 6.36 µg/mL) in data set [8]. Moreover, the AUC(0-t) in data set [9] came out at 10.2 µM·h. For the same molecule, the Vd in data set [10] was 1.73 L/kg. The clearance in data set [11] was found to be 13.6 mL/min/kg. Also, the half-life in data set [12] was 124 min.
